Hits are enriched below; roughly 2.4% of the tested compounds scored in any of these assays.
HTR5A ag – counter-screen for OPRM1-OPRD1 agonists: human HTR5A agonism; P47898; AID 504692; activation, % at 9.3 µM; 340,000 compounds, 0.61% hits; HTR5A agonist assay, luminescence, cell-based; in the data active means activation mostly above about 9.5%, no sharp cut-off; inactive means mostly below about 7.6%
Target sequence (P47898 whole entry, looked up): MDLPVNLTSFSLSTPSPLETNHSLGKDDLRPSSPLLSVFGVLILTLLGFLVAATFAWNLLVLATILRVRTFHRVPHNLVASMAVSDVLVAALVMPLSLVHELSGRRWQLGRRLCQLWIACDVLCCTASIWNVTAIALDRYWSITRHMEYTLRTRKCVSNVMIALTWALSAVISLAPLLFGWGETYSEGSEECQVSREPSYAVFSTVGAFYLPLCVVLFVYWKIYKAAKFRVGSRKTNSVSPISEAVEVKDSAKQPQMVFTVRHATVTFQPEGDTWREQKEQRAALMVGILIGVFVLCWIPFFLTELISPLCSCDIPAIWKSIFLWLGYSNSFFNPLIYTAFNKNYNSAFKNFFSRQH
MC4R antag cAMP – antagonists of human melanocortin 4 receptor (MC4R) | P32245 | MC4R-expressing cells, MTII-stimulated cAMP, LANCE TR-FRET | inhibition, % at 6.5 µM | 360,000 compounds, 0.48% hits | AID 540295;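 active means inhibition above its plate's cutoff, the mean of tested wells on that plate plus 3 SD, cut at about 29% in these data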
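System: U2OS-MC4R stable cell line; Technique: Eu-cAMP/anti-cAMP TR-FRET, emission 671 nm; Repeats: single well per compound; Also added: Melanotan II; Dosing: one concentration, 6.5 µM nominal; Schedule: 30-min compound, 1-h challenge, 1-h detection, room temperature.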
MOR-DOR ag – agonists of human mu-delta opioid receptor heterodimerization | P35372+P41143 | activation, % at 9.3 µM | 340,000 compounds, 0.3% hits | cells, OPRM1-OPRD1 heterodimerization, luminescence; in the data active means activation above about 18%
MC4R ag barr – agonists of human melanocortin 4 receptor (MC4R) beta-arrestin | P32245 | U2OS MC4R beta-arrestin complementation, luminescence; percent of melanotan II response, DMSO zero | activation, % at 8.9 µM | 360,000 compounds, 0.98% hits;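 active means activation above a per-plate cutoff, the mean activation of sample wells on that plate plus 3 SD, cut at about 8% in these data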
MOR-DOR inv ag – inverse agonists of human mu-delta opioid receptor heterodimerization. cell-based MOR-DOR heterodimer luminescence, inverse agonism. P35372+P41143. inhibition, % at 9.3 µM. AID 504357. 340,000 compounds, 0.21% hits; in the data active means inhibition above about 22%, passing the limit was not always enough
HTR5A inv ag – inverse agonist of human HTR5A in OPRM1-OPRD1 counter-screen. P47898. inhibition, % at 9.3 µM. AID 504634. HTR5A cell line, luminescence, inverse agonism. 340,000 compounds, 0.083% hits; in the data active means inhibition mostly above about 23%, no sharp cut-off; inactive means mostly below about 18%
Numbers stand for hits; . = inactive; / = no result shown.

SMILES | HTR5A ag | MC4R antag cAMP | MOR-DOR ag | MC4R ag barr | MOR-DOR inv ag | HTR5A inv ag
COC(=O)[C@@H]1Cc2c([nH]c3ccccc23)C(C)(C)N1C(=O)CCl | 41 | . | 37 | 13 | . | .
CCOc1cc(CNCc2cccnc2)cc(Br)c1OCC(N)=O | 10 | . | . | . | . | .
C=CCc1cccc(/C=N/NC(=O)CNc2ccccc2)c1O | . | . | . | . | . | .
CC(C)Sc1snnc1-c1ccccc1 | . | . | . | 8.9 | . | .
O=C(OCC(=O)c1ccc(Br)s1)c1ccc(O)cc1 | . | . | . | . | . | .
COc1ccc(C)cc1NC(=O)C1CCN(S(C)(=O)=O)CC1 | . | . | . | . | . | .
COCCN(C(=O)c1csnn1)C(C(=O)NC1CCCCC1)c1ccc(Cl)cc1 (stereo not drawn) | . | . | . | . | . | .
Cc1cc(C)nc(SCc2nnc(SCC(=O)Nc3nc(-c4ccccc4)cs3)n2-c2ccccc2)n1 | . | . | . | . | . | .
CCOC(=O)C1CCN(CC(O)COCc2ccc(Cl)cc2)CC1 (stereo not drawn) | 12 | . | . | . | . | .
O=C(COC(=O)c1ccncc1)Nc1ccccc1 | 11.8 | . | . | . | . | .
CC1CCCC(C)N1NC(=O)Cc1ccccc1 (stereo not drawn) | 9.7 | . | . | . | . | .
O=C1/C(=C/c2cccc(O)c2)SC(=S)N1CC1CCCO1 (stereo not drawn) | . | . | . | . | . | .
S=C(N/N=C/c1ccc(Cl)c(Cl)c1)Nc1ccccc1Cl | . | . | . | 9.3 | . | .
COC1Cc2ccccc2N(C(=O)N2CCN(CCO)CC2)c2ccccc21 (stereo not drawn) | 14 | . | . | . | . | .
O=S(=O)(c1ccc(Cl)cc1)N(CCCN1CCOCC1)Cc1cccs1 | 11 | . | . | . | . | .
C=CCc1ccc(OCC(O)COc2ccc(CC=C)cc2OC)c(OC)c1 | . | . | . | 8.7 | . | .
O=c1c2ccccc2nc(/C=C/c2ccccc2)n1CCCO | 9.9 | . | . | . | . | .
Cc1cc(OCC(O)CNC(C)c2ccccc2)ccc1C(C)C (stereo not drawn) | . | . | . | 9.2 | . | .
CC(=O)c1cccc(NC(=O)c2cc(-c3ccc(F)cc3)on2)c1 | 10.3 | . | . | . | . | .
c1ccc2c(c1)CCN(c1ncnc3c1[nH]c1ccccc13)C2 | . | . | 52 | . | . | .
CCCc1c(NC(=O)Nc2ccc(Cl)cc2Cl)cnn1-c1ccccc1 | / | . | / | 9.2 | / | /
Cc1c(/C=N\NC(=O)C2(C)CC2(Cl)Cl)cnn1C (stereo not drawn) | . | . | . | . | . | .
Cc1cc(OCC(=O)Nc2ccncc2)cc(C)c1Br | 13 | . | . | . | . | .
Cc1ccc(S(=O)(=O)c2nc(Nc3ccccc3)sc2Cl)cc1 | . | . | . | . | . | .
C/C(CCC(C)C)=N\NC(=S)Nc1cc(S(=O)(=O)N2CCOCC2)ccc1N1CCOCC1 | . | . | . | . | . | .
SMILES | HTR5A ag | MC4R antag cAMP | MOR-DOR ag | MC4R ag barr | MOR-DOR inv ag | HTR5A inv ag
CCCCC(=O)Nc1ccc(N2CCN(C(=O)c3ccco3)CC2)cc1 | . | . | . | . | . | .
Cc1cccc(OC(=O)c2ccc3nccnc3c2)c1 | 9.4 | . | . | . | . | .
COc1cc(Br)c(/C=C/c2ccc3cccc(O)c3n2)cc1OC | . | . | . | . | . | .
CCn1nc(C(=O)Nc2ccc(C)c(C)c2)c(Cl)c1Cl | . | . | . | 8.7 | . | .
CC(C)Oc1ccc(CNC(=O)Cn2ccc3cc(S(=O)(=O)N4CCCC4)ccc32)cc1 | 8.3 | . | . | . | . | .
O=c1c2ccccc2nc(/C=C/c2ccc3c(c2)OCO3)n1CCCO | . | . | . | . | . | .
O=C(N=Nc1c(O)[nH]c2ccc(F)cc12)c1ccc(NS(=O)(=O)c2cccs2)cc1 | . | . | . | . | . | .
CCCCn1c(N)c(N(CC(C)C)C(=O)CCCc2nc3ccccc3s2)c(=O)[nH]c1=O | . | . | . | . | . | .
COc1ccc2cc(/C=N/NC(=O)CSCc3ccc([N+](=O)[O-])cc3)c(Cl)nc2c1 | . | . | . | 12 | . | .
COc1ccc(Nc2nc(S(=O)(=O)c3ccc(C)cc3)c(Cl)s2)cc1 | 13 | . | . | . | . | .
COc1cc(Cl)c(C)cc1NC(=O)CNC(C)c1ccccc1OC (stereo not drawn) | 10 | . | . | . | . | .
O=C1C=C(Nc2cccnc2)c2ccccc2C1=O | . | . | . | . | . | .
O=C(CN1CCN(c2ccccc2O)CC1)Nc1ccc([N+](=O)[O-])cc1Br | 11 | . | . | . | . | .
Cc1cccc(S(=O)(=O)NC(=O)C2(C)CCN2C(=O)Cc2ccc(-c3ccccc3)cc2)c1 (stereo not drawn) | / | . | / | . | / | /
COC(=O)/C=C1\SC(=NC(=O)c2ccc(-c3ccccc3)cc2)NC1=O | . | . | . | . | . | .
Cn1c(=NC(=O)CCl)sc2ccccc21 | 57 | . | 47 | . | . | .
COc1ccccc1/C=C1\SC(=S)N(CCC(=O)Nc2cc(C)on2)C1=O | . | . | . | . | . | .
N#Cc1ccc(-c2ccc(F)cc2)nc1Oc1ccc(F)cc1 | . | . | . | 9.3 | . | .
COc1ccccc1N(C)S(=O)(=O)c1ccc(C(=O)Nc2cc(OC)c(OC)c(OC)c2)cc1 | . | . | . | . | . | .
Cc1ccc(NC(=O)COC(=O)C2CC2(Cl)Cl)cc1C (stereo not drawn) | 9.0 | . | . | . | . | .
Cc1noc(C)c1COc1ccc(C(=O)OCC(=O)Nc2c(C)n(C)n(-c3ccccc3)c2=O)cc1 | . | . | . | . | . | .
OC(c1ccc(F)cc1)c1ncc(-c2ccc(Oc3ccccc3)cc2)[nH]1 (stereo not drawn) | / | . | / | . | / | /
O=[N+]([O-])c1cnc(Sc2ccncn2)s1 | . | 35.3 | . | . | . | .
CN(C)CCCNc1cc(C(C)(C)C)nc2c(-c3ccc(Cl)cc3)cnn12 | . | . | . | 8.3 | . | .
O=c1c2nnn(-c3ccc(Br)cc3)c2ncn1Cc1ccccn1 | . | . | . | . | . | .
NC(=O)c1ccsc1NC(=O)c1ccc(N2CCCC2=O)cc1 | . | . | . | . | . | .
O=c1c2c(-c3ccccc3)csc2nc2c3ccccc3c(NCCN3CCOCC3)nn12 | . | . | . | 9.3 | . | .
CCCNC(=O)c1ccc2c(=O)c(O)c(-c3ccc(C)cc3)[nH]c2c1 | . | . | . | . | . | .

Assay outcomes (PubChem)
